Measurements taken from ChEMBL document CHEMBL3352265, “Potentially bioactive organotin(IV) compounds: synthesis, characterization, in vitro bioactivities and interaction with SS-DNA” (Eur J Med Chem, 2014).
In brackets after ≈: the same amount, converted by molar mass. Activity calls are given as the source filed them. No cut-off for these calls is given here.

Columns and labels:
Leishmania major = test: Antileishmanial activity against Leishmania major kwh 23 after 72 hrs using neobar counting by microscopy; format: functional, organism-based; conditions: kwh 23, 72 h
In short: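 Leishmania major promastigotes grown 7 days at 24 °C in medium 199 with 10% FBS. Samples as 10,000 ppm DMSO stocks, added to reach 200 ppm in the first row and serially diluted in 96-well plates, DMSO kept <5%. DMSO negative and amphotericin B positive controls. Incubated 72 h at 24 °C. Mortality counted in a counting chamber by light microscopy. Run 3 times. IC50 is the concentration giving 50% parasite reduction.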

Escherichia coli [1] = test: Antibacterial activity against Escherichia coli ATCC 15224 at 40 mg/mL after 24 hrs by disc diffusion method; format: functional
In short: (§1)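 Disc diffusion. Strains grown in nutrient broth at 37 °C for 24 h. 1% culture (about 10^6 CFU/mL) mixed into nutrient agar at 45 °C and poured. 4 mm paper discs received compound at 40 mg/mL stock in DMSO; final concentrations tested were […]. DMSO served as negative control, roxithromycin and cefixime as positive controls. Triplicate plates incubated at 37 °C for 24 h. Complete-inhibition zone diameter (mm) recorded as the mean of 3.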

Staphylococcus aureus [2] = test: Antibacterial activity against Staphylococcus aureus ATCC 6538 at 40 mg/mL after 24 hrs by disc diffusion method; format: functional; in short: as §1
Klebsiella aerogenes [3] = test: Antibacterial activity against Enterobacter aerogenes ATCC 13048 at 40 mg/mL after 24 hrs by disc diffusion method; format: functional; in short: as §1
Salmonella typhimurium [4] = test: Antibacterial activity against Salmonella typhimurium ATCC 14028 at 40 mg/mL after 24 hrs by disc diffusion method; format: functional; conditions: Salmonella enterica subsp. enterica serovar Typhimurium; in short: as §1
[5] = system: Bordetella bronchiseptica; test: Antibacterial activity against Bordetella bronchiseptica ATCC 4617 at 40 mg/mL after 24 hrs by disc diffusion method; format: functional; in short: as §1
Bacillus spizizenii [6] = test: Antibacterial activity against Bacillus subtilis ATCC 6633 at 40 mg/mL after 24 hrs by disc diffusion method; format: functional; in short: as §1
Escherichia coli [7] = test: Antibacterial activity against Escherichia coli ATCC 15224 after 18 hrs by microdilution method; format: functional
In short: (§2)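 Broth microdilution. Twofold dilutions in culture broth at […]. Each well inoculated with bacterial suspension (10^8 CFU/mL, about 10^5 CFU/well). Sterility control and growth control (broth plus DMSO) included. Incubated at 36 °C for 18 h, in triplicate. MIC taken as the lowest concentration inhibiting growth, given in micrograms per mL.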

Staphylococcus aureus [8] = test: Antibacterial activity against Staphylococcus aureus ATCC 6538 after 18 hrs by microdilution method; format: functional; in short: as §2
Klebsiella aerogenes [9] = test: Antibacterial activity against Enterobacter aerogenes ATCC 13048 after 18 hrs by microdilution method; format: functional, organism-based; in short: as §2
Salmonella typhimurium [10] = test: Antibacterial activity against Salmonella typhimurium ATCC 14028 after 18 hrs by microdilution method; format: functional; conditions: Salmonella enterica subsp. enterica serovar Typhimurium; in short: as §2
[11] = system: Bordetella bronchiseptica; test: Antibacterial activity against Bordetella bronchiseptica ATCC 4617 after 18 hrs by microdilution method; format: functional; in short: as §2
Bacillus spizizenii [12] = test: Antibacterial activity against Bacillus subtilis ATCC 6633 after 18 hrs by microdilution method; format: functional; in short: as §2
Aspergillus niger [13] = test: Antifungal activity against Aspergillus niger FCBP 0198 at 40 mg/mL after 7 days by disc diffusion method; format: functional
In short: (§3)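 Disc diffusion on SDA. Fungi cultured at 28 °C for 24 h. 4 mm discs received compound at 40 mg/mL stock in DMSO. DMSO served as negative control, terbinafine as positive control. Plates incubated at 28 °C for 7 days. Growth diameter (mm) measured and inhibition calculated against the negative control. MIC taken as the lowest concentration with no growth.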

Aspergillus flavus [14] = test: Antifungal activity against Aspergillus flavus FCBP 0064 at 40 mg/mL after 7 days by disc diffusion method; format: functional; in short: as §3
Mucor [15] = test: Antifungal activity against Mucor FCBP 0400 at 40 mg/mL after 7 days by disc diffusion method; format: functional; in short: as §3
Aspergillus niger [16] = test: Antifungal activity against Aspergillus niger FCBP 0198 after 7 days by disc diffusion method; format: functional, organism-based; in short: as §3
Aspergillus fumigatus [17] = test: Antifungal activity against Aspergillus fumigatus FCBP 66 after 7 days by disc diffusion method; format: functional, organism-based; in short: as §3
Aspergillus flavus [18] = test: Antifungal activity against Aspergillus flavus FCBP 0064 after 7 days by disc diffusion method; format: functional, organism-based; in short: as §3
Mucor [19] = test: Antifungal activity against Mucor FCBP 0400 at 40 mg/mL by disc diffusion method; format: functional, organism-based; in short: as §3
Artemia salina = test: Cytotoxicity in brine shrimp assessed as mortality after 24 hrs; format: functional
[20] = system: Agrobacterium tumefaciens; test: Antitumor activity against Agrobacterium tumefaciens -induced tumor at 1000 ug/ml after 21 days by potato disc bioassay technique; format: functional
In short: (§4)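 Potato disc assay with 48 h culture of A. tumefaciens At-10. Inoculum contained compound at […]. Red-skinned potatoes sterilized in 0.1% HgCl2; 8 mm × 4 mm discs placed ten per 1.5% agar plate, […] each. Incubated at 28 °C in the dark for 21 days, in triplicate. Discs stained with Lugol's and tumors counted. Percent inhibition calculated against the negative control.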

[21] = system: Agrobacterium tumefaciens; test: Antitumor activity against Agrobacterium tumefaciens -induced tumor at 100 ug/ml after 21 days by potato disc bioassay technique; format: functional; in short: as §4
[22] = system: Agrobacterium tumefaciens; test: Antitumor activity against Agrobacterium tumefaciens -induced tumor at 10 ug/ml after 21 days by potato disc bioassay technique; format: functional; in short: as §4
Escherichia coli [23] = test: Induction of Escherichia coli pBR322 DNA damage assessed as open circular form at 1000 ug/ml after 60 mins by gel electrophoresis
Escherichia coli [24] = test: Induction of Escherichia coli pBR322 DNA damage assessed as open circular form at 100 ug/ml after 60 mins by gel electrophoresis
Escherichia coli [25] = test: Induction of Escherichia coli pBR322 DNA damage assessed as open circular form at 10 ug/ml after 60 mins by gel electrophoresis
Escherichia coli [26] = test: Induction of Escherichia coli pBR322 DNA damage assessed as open circular form at 1 ug/ml after 60 mins by gel electrophoresis
Aspergillus fumigatus [27] = test: Antifungal activity against Aspergillus fumigatus FCBP 66 at 40 mg/mL after 7 days by disc diffusion method; format: functional; in short: as §3

Row | Compound | inhibition zone (IZ) (Escherichia coli [1]) [mm] | inhibition zone (IZ) (Staphylococcus aureus [2]) [mm] | inhibition zone (IZ) (Klebsiella aerogenes [3]) [mm] | inhibition zone (IZ) (Salmonella typhimurium [4]) [mm] | inhibition zone (IZ) [5] [mm] | inhibition zone (IZ) (Bacillus spizizenii [6]) [mm] | MIC (Escherichia coli [7]) [µg/mL] | MIC (Staphylococcus aureus [8]) [µg/mL] | MIC (Klebsiella aerogenes [9]) [µg/mL] | MIC (Salmonella typhimurium [10]) [µg/mL] | MIC [11] [µg/mL] | MIC (Bacillus spizizenii [12]) [µg/mL] | inhibition zone (IZ) (Aspergillus niger [13]) [mm] | inhibition zone (IZ) (Aspergillus flavus [14]) [mm] | inhibition zone (IZ) (Mucor [15]) [mm] | MIC (Aspergillus niger [16]) [µg/mL] | MIC (Aspergillus fumigatus [17]) [µg/mL] | MIC (Aspergillus flavus [18]) [µg/mL] | MIC (Mucor [19]) [µg/mL] | LD50 (Artemia salina) [µg/mL] | also measured
1 | C[C@@H]1[C@H](O)[C@@H](C)/C=C/C=C/C=C/C=C/C=C/C=C/C=C/[C@H](O[C@@H]2O[C@H](C)[C@@H](O)[C@H](N)[C@@H]2O)C[C@@H]2O[C@](O)(C[C@@H](O)C[C@@H](O)[C@H](O)CC[C@@H](O)C[C@@H](O)CC(=O)O[C@H]1C)C[C@H](O)[C@H]2C(=O)O [AMPHOTERICIN B] | – | – | – | – | – | – | – | – | – | – | – | – | – | – | – | – | – | – | – | – | IC50 (Leishmania major): 0.56 µg/mL (≈ 0.606 µM)
2 | N-[(2-methoxyphenyl)]-4-oxo-4-[(triethylstannyl)oxy]butanamide | 34 | 28 | 22 | 26 | 38 | 36 | 6.25 | 50 | 6.25 | 6.25 | 6.25 | 6.25 | 48 | 46 | 34 | 0.78 | 0.78 | 0.78 | 0.78 | 0.881 | Activity [20]: 84.1%; Activity [21]: 70.3%; Activity [22]: 48.3%; Activity (Escherichia coli [23]): Active; Activity (Escherichia coli [24]): Active; Activity (Escherichia coli [25]): Active; Activity (Escherichia coli [26]): Active
3 | N-[(2-methoxyphenyl)]-4-oxo-4-[(tributylstannyl)oxy]butanamide | 0 | 12 | 18 | 0 | 12 | 19 | 150 | 150 | 100 | 100 | 100 | 50 | 40 | 32 | 20 | 1.56 | 3.12 | 3.12 | 3.12 | 0.433 | inhibition zone (IZ) (Aspergillus fumigatus [27]): 32 mm; Activity [20]: 87.8%; Activity [21]: 72.4%; Activity [22]: 52.3%; Activity (Escherichia coli [23]): inactive; Activity (Escherichia coli [24]): inactive; Activity (Escherichia coli [25]): inactive; Activity (Escherichia coli [26]): inactive
4 | N-[(2-methoxyphenyl)]-4-oxo-4-[(trimethylstannyl)oxy]butanamide | 26 | 25 | 20 | 23 | 26 | 27 | 25 | 50 | 50 | 25 | 12.5 | 25 | 28 | 28 | 24 | 12.5 | 50 | 50 | 50 | 1.09 | inhibition zone (IZ) (Aspergillus fumigatus [27]): 22 mm; Activity [20]: 69.9%; Activity [21]: 54.8%; Activity [22]: 30.2%; Activity (Escherichia coli [23]): Active; Activity (Escherichia coli [24]): Active; Activity (Escherichia coli [25]): Active; Activity (Escherichia coli [26]): Active
